According to ChEMBL document CHEMBL1137535, “Structure-activity relationship of antileishmanials neolignan analogues” (2007):

How the values were obtained:
Leishmania donovani = assay: Antileishmanial activity against Leishmania donovani LD-1/MHOM/SD/00-1S in mouse peritoneal macrophages at 80 ug/mL after 48 hrs relative to control; assay type: functional
Procedure, shortened: (§1)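 BALB/c peritoneal macrophages, 2 · 10⁵ cells per chamber in DMEM, held 2 h at 37 °C in 4% CO₂/air. They were then infected for 4 h with 8 · 10⁵ stationary-phase promastigotes in DMEM with 5% heat-inactivated FCS and antibiotics. After washing off free parasites, compound was added in quadruplicate for 48 h. Monolayers were methanol-fixed and Giemsa-stained, and amastigotes counted per 200 cells. Result is % growth inhibition versus untreated controls.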

Leishmania amazonensis = assay: Antileishmanial activity against Leishmania amazonensis MHOM/BR/75-josefa in mouse peritoneal macrophages at 80 ug/mL after 48 hrs relative to control; assay type: functional; procedure, shortened: as §1
[1] = (§2) Toxicity against BALB/c mouse macrophages assessed as cell viability; assay type: functional, Macrophage; design: concentration or dose not given beside the values
[2] = Toxicity against BALB/c mouse macrophages assessed as disrupted cells; assay type: functional, Macrophage
Macrophage = assay: as §2; assay type: functional; design: concentration or dose not given beside the values

Compound | inhibition at 80 µg/mL (Leishmania donovani) [%] | inhibition at 80 µg/mL (Leishmania amazonensis) [%] | Activity [1] [%] | Activity [2] [%] | inhibition (Leishmania donovani) [%] | inhibition (Leishmania amazonensis) [%] | Activity (Macrophage) [%]
COc1ccc([C@@H](O)[C@H](C)Sc2ccc(Cl)cc2)cc1OC (relative stereo) | 0 | 36.1 | >80 | – | – | – | –
CC(Sc1ccccc1)C(=O)c1ccccc1 (configuration not stated) | 70.2 | 78.1 | >80 | – | – | – | –
O=C(CSc1ccc(Cl)cc1)c1ccccc1 | 37.2 | 38.8 | >80 | – | – | – | –
COc1ccc(C(=O)C(C)Oc2c(OC)cccc2OC)cc1OC (configuration not stated) | 49.9 | 37.9 | >80 | – | – | – | –
CC(Sc1ccc(N)cc1)C(=O)c1ccccc1 (configuration not stated) | 28.8 | 0 | >80 | – | – | – | –
COc1ccc(C(=O)COc2ccc(Cl)cc2)cc1OC | 0 | 17.7 | >80 | – | – | – | –
O=C(CSc1ccc(Cl)cc1)c1ccc(Cl)cc1 | 0 | 50.5 | >80 | – | – | – | –
O=C(COc1ccccc1)c1ccccc1 | 40 | 44 | >80 | – | – | – | –
COc1ccc(C(=O)C(C)Sc2ccc(C)cc2)cc1OC (configuration not stated) | 100 | 100 | – | – | – | – | –
COc1ccc(C(=O)C(C)S(=O)(=O)c2ccc(C)cc2)cc1OC (configuration not stated) | 0 | 7 | >80 | – | – | – | –
COc1ccc(C(=O)C(C)Sc2ccccc2)cc1OC (configuration not stated) | – | – | – | >80 | – | – | –
COc1ccc([C@@H](O)[C@H](C)Sc2ccc(C)cc2)cc1OC (relative stereo) | 0 | 40.6 | >80 | – | – | – | –
COc1ccc(C(=O)C(C)Sc2ccc(N)cc2)cc1OC (configuration not stated) | – | – | – | >80 | – | – | –
MEGLUMINE ANTIMONATE | – | – | – | – | 26 | 28.2 | > 80
COc1ccc(C(=O)C(C)Sc2ccc(Cl)cc2)cc1OC (configuration not stated) | 22 | 63.3 | >80 | – | – | – | –
CC(Sc1ccc(Cl)cc1)C(=O)c1ccccc1 (configuration not stated) | 94.1 | 100 | >80 | – | – | – | –
CSc1ccccc1OCC(=O)c1ccc(Cl)cc1 | 5.8 | 8.8 | >80 | – | – | – | –
C/C=C/c1ccc(OC(C)C(=O)c2ccc(OC)c(OC)c2)c(OC)c1 (configuration not stated) | 50 | 34.2 | >80 | – | – | – | –
Cc1ccc(SC(C)C(=O)c2ccccc2)cc1 (configuration not stated) | – | – | – | >80 | – | – | –
CC(C(=O)c1ccccc1)[S+]([O-])c1ccc(Cl)cc1 (configuration not stated) | 0 | 20.7 | >80 | – | – | – | –
CC(C(=O)c1ccccc1)S(=O)(=O)c1ccc(Cl)cc1 (configuration not stated) | 0 | 0 | >80 | – | – | – | –
CC(=O)O[C@H](c1ccccc1)[C@H](C)Sc1ccc(Cl)cc1 (relative stereo) | 0 | 0 | >80 | – | – | – | –
C[C@H](Sc1ccc(Cl)cc1)[C@H](O)c1ccccc1 (relative stereo) | 45.2 | 50.6 | >80 | – | – | – | –
